# Experimental data taken from ChEMBL document CHEMBL5042553 (J Med Chem, 2022).
# Active and inactive are the calls of the source. No cut-off for these calls is given here.
# Legend:
# [1] = Inhibition of HDAC1-CoREST-LSD1 (unknown origin) using Boc- (Ac)Lys-AMC as substrate preincubated for 1 hr followed by substrate addition and measured after 1 hr by fluorescent assay; design: species or system Homo sapiens
# [2] = Inhibition of HDAC3-SMRT (unknown origin) using Boc- (Ac)Lys-AMC as substrate preincubated for 1 hr followed by substrate addition and measured after 1 hr by fluorescent assay; design: species or system Homo sapiens
# [3] = target: T1, von Hippel-Lindau disease tumor suppressor/Histone deacetylase 1 (Homo sapiens, UniProt Q13547+P40337); experiment: Protac activity at VHL/HDAC1 in human HCT-116 cells assessed as induction of HDAC1 degradation incubated for 24 hrs by Western blot analysis; type: cell-based
# Target sequence in this assay (Q13547 whole entry): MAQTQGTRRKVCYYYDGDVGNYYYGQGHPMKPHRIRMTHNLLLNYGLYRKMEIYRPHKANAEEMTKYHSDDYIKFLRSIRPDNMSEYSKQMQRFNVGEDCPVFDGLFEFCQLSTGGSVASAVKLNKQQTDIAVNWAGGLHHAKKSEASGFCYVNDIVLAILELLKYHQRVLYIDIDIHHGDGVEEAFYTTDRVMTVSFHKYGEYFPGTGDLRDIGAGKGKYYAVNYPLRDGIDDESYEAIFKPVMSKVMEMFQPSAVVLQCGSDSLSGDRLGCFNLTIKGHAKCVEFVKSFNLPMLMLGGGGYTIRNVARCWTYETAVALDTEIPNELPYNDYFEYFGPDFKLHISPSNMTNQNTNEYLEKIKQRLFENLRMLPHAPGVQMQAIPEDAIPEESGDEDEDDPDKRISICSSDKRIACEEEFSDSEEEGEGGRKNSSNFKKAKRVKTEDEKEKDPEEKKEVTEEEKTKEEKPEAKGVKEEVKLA
# Target sequence in this assay (P40337 whole entry): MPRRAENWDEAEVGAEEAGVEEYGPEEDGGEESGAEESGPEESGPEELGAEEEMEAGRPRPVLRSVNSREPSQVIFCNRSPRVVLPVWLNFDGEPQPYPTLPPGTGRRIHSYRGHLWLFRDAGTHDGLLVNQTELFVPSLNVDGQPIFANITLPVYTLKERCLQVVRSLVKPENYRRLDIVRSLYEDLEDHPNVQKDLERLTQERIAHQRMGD
# HCT-116 [4] = experiment: Cytotoxicity against human HCT-116 cells assessed as reduction in cell viability measured after 48 hrs by cell-titer glo assay; type: functional, cell-based
# [5] = target: T2, von Hippel-Lindau disease tumor suppressor/Histone deacetylase 3 (Homo sapiens, UniProt O15379+P40337); experiment: Protac activity at VHL/HDAC3 in human HCT-116 cells assessed as induction of HDAC3 degradation incubated for 24 hrs by Western blot analysis; type: cell-based
# Target sequence in this assay (O15379 whole entry): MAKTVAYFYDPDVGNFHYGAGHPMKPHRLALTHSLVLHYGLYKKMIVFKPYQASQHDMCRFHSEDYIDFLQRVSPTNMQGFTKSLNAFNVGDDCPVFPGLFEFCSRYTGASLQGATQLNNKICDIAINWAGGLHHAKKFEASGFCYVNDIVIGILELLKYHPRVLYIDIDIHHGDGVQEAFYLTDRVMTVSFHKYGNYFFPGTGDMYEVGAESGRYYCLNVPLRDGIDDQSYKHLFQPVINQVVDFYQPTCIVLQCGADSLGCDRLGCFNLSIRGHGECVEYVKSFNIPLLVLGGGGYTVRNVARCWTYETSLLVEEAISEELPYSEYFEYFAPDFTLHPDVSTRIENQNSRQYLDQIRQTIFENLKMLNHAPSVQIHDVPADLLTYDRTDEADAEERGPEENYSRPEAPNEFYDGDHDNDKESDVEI
# Target sequence in this assay (P40337 whole entry): as the sequence (P40337 whole entry) above
# [6] = Inhibition of HDAC2-CoREST-LSD1 (unknown origin) using Boc- (Ac)Lys-AMC as substrate preincubated for 1 hr followed by substrate addition and measured after 1 hr by fluorescent assay; design: species or system Homo sapiens
# [7] = target: T3, von Hippel-Lindau disease tumor suppressor/Histone deacetylase 2 (Homo sapiens) (UniProt Q92769+P40337); experiment: Protac activity at VHL/HDAC2 in human HCT-116 cells assessed as induction of HDAC2 degradation at 1 to 10 uM incubated for 24 hrs by Western blot analysis; type: cell-based; details: dose 1-10 µM
# Procedure, shortened: (§1)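 HCT116 cells (37 °C, 5% CO₂) seeded for 24 h, then given DMSO or PROTAC (0.01–10 μM) in fresh medium for 2–48 h. Lysates made in Tris/NaCl/NP-40/Triton X-100 buffer with protease inhibitor; histones acid-extracted with 0.4 N H₂SO₄. 30 μg protein or 10 μL histone extract per lane run on 4–12% bis-Tris gels. Quantitative western blotting used IR-dye secondaries and band densitometry, referenced to DMSO; two independent biological replicates.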
# [8] = target: T1, von Hippel-Lindau disease tumor suppressor/Histone deacetylase 1; experiment: Protac activity at VHL/HDAC1 in human HCT-116 cells assessed as induction of HDAC1 degradation at 1 to 10 uM incubated for 24 hrs by Western blot analysis; type: cell-based; details: dose 1-10 µM; procedure, shortened: as §1
# Target sequence in this assay (P40337 whole entry, looked up): as the sequence (P40337 whole entry) above
# Target sequence in this assay (Q13547 whole entry, looked up): as the sequence (Q13547 whole entry) above
# [9] = target: T2, von Hippel-Lindau disease tumor suppressor/Histone deacetylase 3; experiment: Protac activity at VHL/HDAC3 in human HCT-116 cells assessed as induction of HDAC3 degradation at 1 to 10 uM incubated for 24 hrs by Western blot analysis; type: cell-based; details: dose 1-10 µM; procedure, shortened: as §1
# Target sequence in this assay (O15379 whole entry, looked up): as the sequence (O15379 whole entry) above
# Target sequence in this assay (P40337 whole entry, looked up): as the sequence (P40337 whole entry) above
# [10] = target: T2, von Hippel-Lindau disease tumor suppressor/Histone deacetylase 3; experiment: Protac activity at VHL/HDAC3 in human HCT-116 cells assessed as induction of HDAC3 degradation at 10 uM incubated for 24 hrs by Western blot analysis; type: cell-based; procedure, shortened: as §1
# Target sequence in this assay (O15379 whole entry, looked up): as the sequence (O15379 whole entry) above
# Target sequence in this assay (P40337 whole entry, looked up): as the sequence (P40337 whole entry) above
# [11] = target: T1, von Hippel-Lindau disease tumor suppressor/Histone deacetylase 1; experiment: Protac activity at VHL/HDAC1 in human HCT-116 cells assessed as induction of HDAC1 degradation at 1 uM incubated for 24 hrs by Western blot analysis; type: cell-based; procedure, shortened: as §1
# Target sequence in this assay (P40337 whole entry, looked up): as the sequence (P40337 whole entry) above
# Target sequence in this assay (Q13547 whole entry, looked up): as the sequence (Q13547 whole entry) above
# [12] = target: T2, von Hippel-Lindau disease tumor suppressor/Histone deacetylase 3; experiment: Protac activity at VHL/HDAC3 in human HCT-116 cells assessed as induction of HDAC3 degradation at 1 uM measured after 15 hrs by Western blot analysis; type: cell-based; procedure, shortened: as §1
# Target sequence in this assay (O15379 whole entry, looked up): as the sequence (O15379 whole entry) above
# Target sequence in this assay (P40337 whole entry, looked up): as the sequence (P40337 whole entry) above
# HCT-116 [13] = experiment: Induction of apoptosis in HCT-116 cells assessed as accumulation of cells in Sub-G1 phase at 10 uM measured after 48 hrs by flow cytometry analysis; details: Homo sapiens
# [14] = target: T1, von Hippel-Lindau disease tumor suppressor/Histone deacetylase 1; experiment: Protac activity at VHL/HDAC1 in human HCT-116 cells assessed as reduction in LSD1 level measured after 48 hrs by Western blot analysis; design: scale not given: the % may be the effect or the level left
# Target sequence in this assay (P40337 whole entry, looked up): as the sequence (P40337 whole entry) above
# Target sequence in this assay (Q13547 whole entry, looked up): as the sequence (Q13547 whole entry) above
# [15] = target: T3, von Hippel-Lindau disease tumor suppressor/Histone deacetylase 2 (Homo sapiens); experiment: Protac activity at VHL/HDAC2 in human HCT-116 cells assessed as induction of HDAC2 degradation at 10 uM measured after 4 hrs by Western blot analysis; type: cell-based; procedure, shortened: as §1
# HCT-116 [16] = experiment: Induction of apoptosis in human HCT-116 cells assessed as accumulation of cells in Sub-G1 phase at 10 uM measured after 24 hrs by flow cytometry analysis
# [17] = target: T2, von Hippel-Lindau disease tumor suppressor/Histone deacetylase 3; experiment: Protac activity at VHL/HDAC3 in human HCT-116 cells assessed as induction of HDAC3 degradation at 10 uM measured upto 24 hrs by Western blot analysis; type: cell-based; details: time hrs <=24; procedure, shortened: as §1
# Target sequence in this assay (O15379 whole entry, looked up): as the sequence (O15379 whole entry) above
# Target sequence in this assay (P40337 whole entry, looked up): as the sequence (P40337 whole entry) above
# [18] = target: T2, von Hippel-Lindau disease tumor suppressor/Histone deacetylase 3; experiment: Protac activity at VHL/HDAC3 in human HCT-116 cells assessed as induction of HDAC3 degradation at 10 uM measured after 36 to 48 hrs by Western blot analysis; type: cell-based; details: time 36-48 hrs; procedure, shortened: as §1
# Target sequence in this assay (O15379 whole entry, looked up): as the sequence (O15379 whole entry) above
# Target sequence in this assay (P40337 whole entry, looked up): as the sequence (P40337 whole entry) above
# [19] = target: T3, von Hippel-Lindau disease tumor suppressor/Histone deacetylase 2 (Homo sapiens); experiment: Protac activity at VHL/HDAC2 in human HCT-116 cells assessed as fold increase in H3K56ac at 10 uM measured after 8 hrs by Western blot analysis relative to control; type: cell-based; procedure, shortened: as §1
# [20] = target: T2, von Hippel-Lindau disease tumor suppressor/Histone deacetylase 3; experiment: Protac activity at VHL/HDAC3 in human HCT-116 cells assessed as induction of HDAC3 degradation at 1 uM measured after 4 hrs by Western blot analysis; type: cell-based; procedure, shortened: as §1
# Target sequence in this assay (O15379 whole entry, looked up): as the sequence (O15379 whole entry) above
# Target sequence in this assay (P40337 whole entry, looked up): as the sequence (P40337 whole entry) above
# [21] = target: T1, von Hippel-Lindau disease tumor suppressor/Histone deacetylase 1; experiment: Protac activity at VHL/HDAC1 in human HCT-116 cells assessed as fold increase in H3K56ac at 10 uM measured after 8 hrs by Western blot analysis relative to control; type: cell-based; procedure, shortened: as §1
# Target sequence in this assay (P40337 whole entry, looked up): as the sequence (P40337 whole entry) above
# Target sequence in this assay (Q13547 whole entry, looked up): as the sequence (Q13547 whole entry) above
# [22] = target: T1, von Hippel-Lindau disease tumor suppressor/Histone deacetylase 1; experiment: Protac activity at VHL/HDAC1 in human HCT-116 cells assessed as induction of HDAC1 degradation at 10 uM measured after 4 hrs by Western blot analysis; type: cell-based; procedure, shortened: as §1
# Target sequence in this assay (P40337 whole entry, looked up): as the sequence (P40337 whole entry) above
# Target sequence in this assay (Q13547 whole entry, looked up): as the sequence (Q13547 whole entry) above
# [23] = target: T3, von Hippel-Lindau disease tumor suppressor/Histone deacetylase 2 (Homo sapiens); experiment: Protac activity at VHL/HDAC2 in human HCT-116 cells assessed as reduction in LSD1 level measured after 48 hrs by Western blot analysis; design: scale not given: the % may be the effect or the level left
# [24] = target: T3, von Hippel-Lindau disease tumor suppressor/Histone deacetylase 2 (Homo sapiens); experiment: Protac activity at VHL/HDAC2 in human HCT-116 cells assessed as induction of HDAC2 degradation at 1 uM measured upto 48 hrs by Western blot analysis; type: cell-based; details: time hrs <=48; procedure, shortened: as §1
# [25] = target: T1, von Hippel-Lindau disease tumor suppressor/Histone deacetylase 1; experiment: Protac activity at VHL/HDAC1 in human HCT-116 cells assessed as induction of HDAC1 degradation at 1 uM measured upto 48 hrs by Western blot analysis; type: cell-based; details: time hrs <=48; procedure, shortened: as §1
# Target sequence in this assay (P40337 whole entry, looked up): as the sequence (P40337 whole entry) above
# Target sequence in this assay (Q13547 whole entry, looked up): as the sequence (Q13547 whole entry) above
# T3 sequence (P40337 whole entry, looked up): as the sequence (P40337 whole entry) above
# T3 sequence (Q92769 whole entry, looked up): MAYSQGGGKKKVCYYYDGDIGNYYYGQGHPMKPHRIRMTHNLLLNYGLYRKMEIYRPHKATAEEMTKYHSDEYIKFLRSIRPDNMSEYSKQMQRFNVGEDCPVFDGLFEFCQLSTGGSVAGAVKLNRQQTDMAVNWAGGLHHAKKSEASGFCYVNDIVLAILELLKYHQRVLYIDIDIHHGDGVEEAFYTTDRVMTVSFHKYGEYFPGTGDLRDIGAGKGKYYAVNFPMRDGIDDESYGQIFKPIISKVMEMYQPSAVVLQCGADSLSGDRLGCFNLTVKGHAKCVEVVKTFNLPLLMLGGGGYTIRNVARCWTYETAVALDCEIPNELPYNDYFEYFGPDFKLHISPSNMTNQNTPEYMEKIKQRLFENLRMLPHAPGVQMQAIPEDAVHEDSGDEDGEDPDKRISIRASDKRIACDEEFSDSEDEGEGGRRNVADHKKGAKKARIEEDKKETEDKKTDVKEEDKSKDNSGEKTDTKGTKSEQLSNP
Compound,Activity [7],Activity [8],Activity [9],further results
"CC(=O)NC(C(=O)N1C[C@H](O)C[C@H]1C(=O)NCc1ccc(-c2scnc2C)cc1OCCCCCCCCCCCC(=O)Nc1ccc(C(=O)Nc2ccccc2N)cc1)C(C)(C)C (single isomer, unassigned)",–,–,–,IC50 [1]: 1.51 µM; IC50 [2]: 3.81 µM; DC50 [3]: 3.51 µM; Activity (HCT-116 [4]): inactive; DC50 [5]: 1.38 µM; IC50 [6]: 3.46 µM
Cc1ncsc1-c1ccc(CNC(=O)[C@@H]2C[C@@H](O)CN2C(=O)[C@@H](NC(=O)CCCCCCCCCCC(=O)Nc2ccc(C(=O)Nc3ccccc3N)cc2)C(C)(C)C)cc1,–,–,–,Activity [10]: Active
Cc1ncsc1-c1ccc(CNC(=O)[C@@H]2C[C@@H](O)CN2C(=O)[C@@H](NC(=O)CCCCCCCCCCC(=O)Nc2ccc(C(=O)Nc3cc(-c4cccs4)ccc3N)cc2)C(C)(C)C)cc1,inactive,inactive,–,–
Cc1ncsc1-c1ccc(CNC(=O)[C@@H]2C[C@@H](O)CN2C(=O)[C@@H](NC(=O)COCCCCCCOCC(=O)Nc2ccc(C(=O)Nc3ccccc3N)cc2)C(C)(C)C)cc1,–,–,–,Activity [11]: inactive
"CC(=O)NC(C(=O)N1C[C@H](O)C[C@H]1C(=O)NCc1ccc(-c2scnc2C)cc1OCCCCNC(=O)CCCCC(=O)Nc1ccc(C(=O)Nc2ccccc2N)cc1)C(C)(C)C (single isomer, unassigned)",–,Active,–,–
"Cc1ncsc1-c1ccc(CNC(=O)[C@@H]2CC(O)CN2C(=O)[C@@H](NC(=O)COCCOCCOCCOCC(=O)Nc2ccc(C(=O)Nc3ccccc3N)cc2)C(C)(C)C)cc1 (single isomer, unassigned)",inactive,inactive,inactive,–
Cc1ncsc1-c1ccc(CNC(=O)[C@@H]2C[C@@H](O)CN2C(=O)[C@@H](NC(=O)COCCOCCOCC(=O)Nc2ccc(C(=O)Nc3ccccc3N)cc2)C(C)(C)C)cc1,inactive,inactive,inactive,–
Cc1ncsc1-c1ccc(CNC(=O)[C@@H]2C[C@@H](O)CN2C(=O)[C@@H](NC(=O)COCCCCCCCCCOCC(=O)Nc2ccc(C(=O)Nc3ccc(F)cc3N)cc2)C(C)(C)C)cc1,–,–,–,Activity [11]: Active
Cc1ncsc1-c1ccc(CNC(=O)[C@@H]2C[C@@H](O)CN2C(=O)[C@@H](NC(=O)CCCCCCCC(=O)Nc2ccc(C(=O)Nc3cc(-c4cccs4)ccc3N)cc2)C(C)(C)C)cc1,inactive,inactive,–,–
Cc1ncsc1-c1ccc(CNC(=O)[C@@H]2C[C@@H](O)CN2C(=O)[C@@H](NC(=O)COCCOCCOCC(=O)Nc2ccc(C(=O)Nc3cc(-c4cccs4)ccc3N)cc2)C(C)(C)C)cc1,inactive,inactive,–,–
"CC(=O)NC(C(=O)N1C[C@H](O)C[C@H]1C(=O)NCc1ccc(-c2scnc2C)cc1OCCCCNC(=O)CCCCCCCC(=O)Nc1ccc(C(=O)Nc2ccccc2N)cc1)C(C)(C)C (single isomer, unassigned)",–,Active,–,–
"Cc1ncsc1-c1ccc(CNC(=O)[C@@H]2C[C@@H](O)CN2C(=O)C(NC(=O)CCCCCCCCCCC(=O)Nc2ccc(C(=O)Nc3ccc(F)cc3N)cc2)C(C)(C)C)cc1 (single isomer, unassigned)",–,–,Active,–
Cc1ncsc1-c1ccc(CNC(=O)[C@@H]2C[C@@H](O)CN2C(=O)[C@@H](NC(=O)COCCCCCCCCCOCC(=O)Nc2ccc(C(=O)Nc3ccccc3N)cc2)C(C)(C)C)cc1,–,–,–,Activity [12]: Active; Activity (HCT-116 [13]): Active; Activity [14]: 40%; Activity [15]: Active; Activity (HCT-116 [16]): Active; Activity [11]: Active; Activity [17]: inactive; Activity [18]: 50%; fold change (FC) [19]: 2; Activity [20]: Active; fold change (FC) [21]: 2; Activity [22]: Active; Activity [23]: 40%; Activity [24]: Active; Activity [25]: Active
"Cc1ncsc1-c1ccc(CNC(=O)[C@@H]2C[C@@H](O)CN2C(=O)C(NC(=O)COCCOCCOCC(=O)Nc2ccc(C(=O)Nc3ccc(F)cc3N)cc2)C(C)(C)C)cc1 (single isomer, unassigned)",–,–,–,Activity [10]: Active

# Second part, led by results:
Activity [7],Activity [8],Activity [9],Compound,further results
inactive,inactive,inactive,Cc1ncsc1-c1ccc(CNC(=O)[C@@H]2C[C@@H](O)CN2C(=O)[C@@H](NC(=O)COCCOCC(=O)Nc2ccc(C(=O)Nc3ccccc3N)cc2)C(C)(C)C)cc1,–
Active,Active,–,Cc1ncsc1-c1ccc(CNC(=O)[C@@H]2C[C@@H](O)CN2C(=O)[C@@H](NC(=O)CCCCCCCCCCCCC(=O)Nc2ccc(C(=O)Nc3ccccc3N)cc2)C(C)(C)C)cc1,–
Active,Active,inactive,Cc1ncsc1-c1ccc(CNC(=O)[C@@H]2C[C@@H](O)CN2C(=O)[C@@H](NC(=O)CCCCCCCCC(=O)Nc2ccc(C(=O)Nc3ccccc3N)cc2)C(C)(C)C)cc1,–
Active,Active,inactive,Cc1ncsc1-c1ccc(CNC(=O)[C@@H]2C[C@@H](O)CN2C(=O)[C@@H](NC(=O)CCCCCCCCCC(=O)Nc2ccc(C(=O)Nc3ccccc3N)cc2)C(C)(C)C)cc1,–
Active,Active,inactive,Cc1ncsc1-c1ccc(CNC(=O)[C@@H]2C[C@@H](O)CN2C(=O)[C@@H](NC(=O)CCCCCCCC(=O)Nc2ccc(C(=O)Nc3ccccc3N)cc2)C(C)(C)C)cc1,–
inactive,inactive,inactive,Cc1ncsc1-c1ccc(CNC(=O)[C@@H]2C[C@@H](O)CN2C(=O)[C@@H](NC(=O)CCCN2CCN(CCCC(=O)Nc3ccc(C(=O)Nc4ccccc4N)cc3)CC2)C(C)(C)C)cc1,–
